Experimental findings from ChEMBL document CHEMBL1125815, “2-Phenyl-3H-imidazo[4,5-b]pyridine-3-acetamides as non-benzodiazepine anticonvulsants and anxiolytics” (J Med Chem, 1991) are described below.

The species entered for data set [1] is Mus musculus. As to the kind of experiment: Potentiation of ethanol (EtOH) induced sleep time in mice. It counts as functional. Conditions: read-out: MED. Summed up: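 Compound given orally; the minimal effective dose (mg/kg po) for potentiating ethanol-induced sleep time in mice was reported.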
The species named for data set [2] is Mus musculus. As to the kind of experiment: Anxiolytic activity by light/dark exploratory behavioral test in mice. The data set is classed as functional. Conditions: for minimal effective dose: read-out: MED. Summed up: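 Mice were dosed 30 min before testing, then placed individually in a two-compartment light/dark activity chamber and left undisturbed for 5 min. Time spent in each compartment was compared with vehicle-treated mice by Dunnett's t test. Minimal effective dose and sedative dose reported in mg/kg ip.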

For data set [3], the species on record is Mus musculus. As to the kind of experiment: Anticonvulsant activity against pentylenetetrazole-induced clonic seizures in mice. The data set is classed as functional. Conditions: Mus musculus; read-out: ED50. The gist of the method:
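Female adult ICR mice, groups of eight, given test compound ip (100 mg/kg screen) in 0.5% aqueous methylcellulose or vehicle. Challenged 30 min later with pentyletetrazole 80 mg/kg sc and scored for clonic seizures.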

For data set [4], the target named is GABA-A receptor; anion channel. The experiment in a line: Displacement of [3H]flunitrazepam from GABA-A benzodiazepine receptor of rat cerebral cortex membrane. The data set is classed as tissue-based. Summed up: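 Rat cerebral cortex P2+P3 membranes (fresh tissue, two freeze-thaw-wash cycles to remove endogenous GABA), 0.4 mg protein. Incubated with 1 nM [3H]flunitrazepam and six concentrations (1 × 10^-5 – 1 × 10^-10 M) for 30 min at 4 °C. Filtered on GF/b filters and counted. […] IC50 from log-logit regression, mean of replicates.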
(Loss of bound radioactivity is the signal in a displacement assay; it reports binding, not function.)

The species named for data set [5] is Rattus norvegicus. As to the kind of experiment: Anxiolytic activity by vogel punished drinking test in rats. The data set is classed as functional. Conditions: read-out: MED. Summed up:
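Modified Vogel conflict test. Rats were water-deprived for 48 h with food available. A drinkometer delivered a 0.65 mA shock after every 20th lick during a 3-min session starting at the first shock. Total shocks were compared with vehicle-treated rats by Dunnett's t test. Minimal effective dose reported in mg/kg ip.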

The species entered for data set [6] is Rattus norvegicus. The experiment in a line: Ratio of IC50 values for [3H]-Ro- 15-1788 binding in absence and presence of added GABA (rat cerebral cortex). The data set is classed as functional. The gist of the method: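 Rat cerebral cortex membranes. IC50 for displacement of [3H]Ro 15-1788 was measured without and with excess added GABA. The ratio of the two IC50 values served as the index of agonist efficacy.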

The species entered for data set [7] is Mus musculus. As to the kind of experiment: (§1) Neurotoxicity against mice in rotarod test. It counts as toxicity, organism-based. The settings on record: in vivo. The gist of the method:
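Groups of five randomly selected mice were dosed 30 min before being placed on a knurled 28-mm rod rotating at 6 rpm. Failure to stay on the rod for 1 min was scored as neurotoxic. ED50 (mg/kg ip) and confidence limits came from probit analysis.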
(Falling from the rotarod earlier than controls is read as motor impairment.)

The test system of data set [8] is Mus musculus. The experiment in a line: Anticonvulsant activity against picrotoxin-induced clonic seizures in mice at 3.2 mg/kg sc. It counts as functional. Conditions: route subcutaneous.
The nature of data set [9]: as §1. Conditions: mouse, in vivo. The data set is classed as toxicity, organism-based. Summed up:
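Mice in groups of five, dosed ip 30 min before being placed on a knurled 28 mm rod rotating at 6 rpm. Failure to stay on for 1 min was scored as neurotoxic. ED50 and confidence limits were obtained by probit analysis.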

The species entered for data set [10] is Mus musculus. The experiment in a line: Compound was tested for anticonvulsant activity against maximal electroshock-induced […] seizures in mice at 50mA, 200 ms. The data set is classed as functional. (Protection in the maximal electroshock model is a classic sign of anticonvulsant action.)
Data set [11] deals with Mus musculus. As to the kind of experiment: Compound was tested for anticonvulsant activity against bicuculline-induced clonic seizures in mice at 2.7 mg/kg sc. It counts as functional. The settings on record: route subcutaneous.
Data set [12] has as its system Mus musculus. The experiment in a line: Compound was tested for anticonvulsant activity against pentylenetetrazole-induced clonic seizures in mice at dose 80 mg/kg.

A value given as a limit tells only on which side of the number the result lay.

On to `Cc1ccc(-c2nc3ccc(Cl)nc3n2CC(=O)N(C)C)cc1`, for which the minimal effective dose came to 10 mg/kg in data set [1], 0.1 mg/kg in [2] and 1 mg/kg in data set [5]. The compound also showed a Sedative dose in data set [2] of 5.62 mg/kg. Moreover, the ED50 in data set [3] was 2.7 mg/kg; in data set [7], 15.2 mg/kg. This compound also displayed an IC50 in data set [4] of 0.15 µM. In addition, the GABA shift in data set [6] worked out at 3.06.

Consider `NC(=O)Cn1c(-c2ccc(Cl)cc2)nc2cccnc21`, for which the ED50 is 211 mg/kg in data set [8], 4.1 mg/kg in [3], 329 mg/kg in data set [10] and 174 mg/kg in data set [11]. In [9], this compound had a TD50 above 1000 mg/kg. Also, the IC50 in data set [4] is 8 µM.

Consider `CN1C(=O)CN=C(c2ccccc2)c2cc(Cl)ccc21` [DIAZEPAM], for which the figures for the minimal effective dose in data set [1], in data set [2] and in data set [5] were 2.5 mg/kg, 1 mg/kg and 1 mg/kg, respectively. This compound also showed a Sedative dose in data set [2] of 10 mg/kg. Besides, the ED50 in data set [3] came to 0.9 mg/kg; in [12], 0.2 mg/kg; in data set [7], 1.7 mg/kg.

In general, ED50 refers to the dose at which the effect has come halfway, by size or by number of responders. By IC50 is commonly meant the concentration needed to halve the response being measured. What is called TD50 is the 50% point of the dose-response relation for the toxic effect studied.
